Measured values published in ChEMBL document CHEMBL1955778, “Design and synthesis of novel 7-aminoquinazoline derivatives: antitumor and anticonvulsant activities” (Bioorg Med Chem Lett, 2012).

What was measured:
Format in all cases: functional
[1] = test system: MDA-MB-435; experiment: Growth inhibition of human MDA-MB-435 cells at 10 uM relative to control; conditions: read-out: GI
Summary of the method: (§1)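 Each cell line in a 60-line human tumour panel exposed to one 10 μM concentration. Growth inhibition percentage computed as 100 minus the percentage activity relative to control.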

[2] = test system: OVCAR-4; experiment: Growth inhibition of human OVCAR4 cells at 10 uM relative to control; conditions: read-out: GI; summary of the method: as §1
[3] = test system: KM12; experiment: Growth inhibition of human KM12 cells at 10 uM relative to control; conditions: read-out: GI; summary of the method: as §1
[4] = test system: K562; experiment: Growth inhibition of human K562 cells at 10 uM relative to control; conditions: read-out: GI; summary of the method: as §1
[5] = test system: M14; experiment: Growth inhibition of human M14 cells at 10 uM relative to control; conditions: read-out: GI; summary of the method: as §1
[6] = test system: OVCAR-8; experiment: Growth inhibition of human OVCAR8 cells at 10 uM relative to control; conditions: read-out: GI; summary of the method: as §1
[7] = test system: HOP-62; experiment: Growth inhibition of human HOP62 cells at 10 uM relative to control; conditions: read-out: GI; summary of the method: as §1
[8] = test system: SNB-19; experiment: Growth inhibition of human SNB19 cells at 10 uM relative to control; conditions: read-out: GI
Summary of the method: (§2)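 Single-dose screen across the 60-cell-line human tumor panel at 10 μM. Growth inhibition is reported as a percentage, taken as 100 minus the % growth relative to untreated control.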

[9] = test system: ACHN; experiment: Growth inhibition of human ACHN cells at 10 uM relative to control; conditions: read-out: GI; summary of the method: as §1
[10] = test system: Mus musculus; experiment: Anticonvulsant activity in mouse assessed as protection against strychnine-induced seizure at 1 mmol/kg, ip administered 30 min prior to strychnine-challenge measured after 60 mins relative to control
[11] = test system: CAKI-1; experiment: Growth inhibition of human CAKI-1 cells at 10 uM relative to control; conditions: read-out: GI; summary of the method: as §1
[12] = test system: OVCAR-5; experiment: Growth inhibition of human OVCAR5 cells at 10 uM relative to control; conditions: read-out: GI; summary of the method: as §1
[13] = test system: A549; experiment: Growth inhibition of human A549 cells at 10 uM relative to control; conditions: read-out: GI; summary of the method: as §1
[14] = test system: BT-549; experiment: Growth inhibition of human BT549 cells at 10 uM relative to control; conditions: read-out: GI; summary of the method: as §1
[15] = test system: Mus musculus; experiment: Anticonvulsant activity in mouse assessed as protection against maximal electroshock-induced seizure at 1 mmol/kg, ip administered 30 min prior to maximal electroshock-challenge measured after 60 mins relative to control
[16] = test system: U-251; experiment: Growth inhibition of human U251 cells at 10 uM relative to control; conditions: read-out: GI; summary of the method: as §2
[17] = test system: SNB-75; experiment: Growth inhibition of human SNB75 cells at 10 uM relative to control; conditions: read-out: GI; summary of the method: as §2
[18] = test system: Malme-3M; experiment: Growth inhibition of human MALME-3M cells at 10 uM relative to control; conditions: read-out: GI; summary of the method: as §1
[19] = test system: SR; experiment: Growth inhibition of human SR cells at 10 uM relative to control; conditions: read-out: GI; summary of the method: as §2
[20] = test system: UO-31; experiment: Growth inhibition of human UO31 cells at 10 uM relative to control; conditions: read-out: GI; summary of the method: as §2
[21] = test system: RPMI-8226; experiment: Growth inhibition of human RPMI8226 cells at 10 uM relative to control; conditions: read-out: GI; summary of the method: as §1
[22] = test system: T47D; experiment: Growth inhibition of human T47D cells at 10 uM relative to control; conditions: read-out: GI; summary of the method: as §2
[23] = test system: SF-295; experiment: Growth inhibition of human SF295 cells at 10 uM relative to control; conditions: read-out: GI; summary of the method: as §1
[24] = test system: SK-MEL-5; experiment: Growth inhibition of human SK-MEL-5 cells at 10 uM relative to control; conditions: read-out: GI; summary of the method: as §1
[25] = test system: HCT-116; experiment: Growth inhibition of human HCT116 cells at 10 uM relative to control; conditions: read-out: GI; summary of the method: as §1
[26] = test system: EKVX; experiment: Growth inhibition of human EKVX cells at 10 uM relative to control; conditions: read-out: GI; summary of the method: as §1
[27] = test system: SF-539; experiment: Growth inhibition of human SF539 cells at 10 uM relative to control; conditions: read-out: GI; summary of the method: as §1
[28] = test system: Mus musculus; experiment: Anticonvulsant activity in mouse assessed as protection against pentylenetetrazol-induced seizure at 1 mmol/kg, ip administered 30 min prior to pentylenetetrazol-challenge measured after 60 mins relative to control
[29] = test system: A498; experiment: Growth inhibition of human A498 cells at 10 uM relative to control; conditions: read-out: GI; summary of the method: as §1
[30] = test system: MCF7; experiment: Growth inhibition of human MCF7 cells at 10 uM relative to control; conditions: read-out: GI; summary of the method: as §1
[31] = test system: PC-3; experiment: Growth inhibition of human PC3 cells at 10 uM relative to control; conditions: read-out: GI; summary of the method: as §1
[32] = test system: HCT-15; experiment: Growth inhibition of human HCT15 cells at 10 uM relative to control; conditions: read-out: GI; summary of the method: as §1
[33] = test system: MDA-MB-468; experiment: Growth inhibition of human MDA-MB-468 cells at 10 uM relative to control; conditions: read-out: GI; summary of the method: as §1
[34] = test system: MOLT-4; experiment: Growth inhibition of human MOLT4 cells at 10 uM relative to control; conditions: read-out: GI; summary of the method: as §1
[35] = test system: TK-10; experiment: Growth inhibition of human TK10 cells at 10 uM relative to control; conditions: read-out: GI; summary of the method: as §2
[36] = test system: SN12C; experiment: Growth inhibition of human SN12C cells at 10 uM relative to control; conditions: read-out: GI; summary of the method: as §2
[37] = test system: HL-60(TB); experiment: Growth inhibition of human HL-60(TB) cells at 10 uM relative to control; conditions: read-out: GI
Summary of the method: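 Single-dose screen at 10 μM across the 60-cell-line tumour panel. Percent growth inhibition = 100 minus percent growth activity relative to untreated control.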

[38] = test system: UACC-62; experiment: Growth inhibition of human UACC62 cells at 10 uM relative to control; conditions: read-out: GI; summary of the method: as §2
[39] = test system: SF-268; experiment: Growth inhibition of human SF268 cells at 10 uM relative to control; conditions: read-out: GI; summary of the method: as §1
[40] = test system: HCC 2998; experiment: Growth inhibition of human HCC2998 cells at 10 uM relative to control; conditions: read-out: GI; summary of the method: as §1
[41] = test system: NCI-H322M; experiment: Growth inhibition of human NCI-H322M cells at 10 uM relative to control; conditions: read-out: GI; summary of the method: as §1
[42] = test system: NCI-H522; experiment: Growth inhibition of human NCI-H522 cells at 10 uM relative to control; conditions: read-out: GI; summary of the method: as §1
[43] = test system: SK-OV-3; experiment: Growth inhibition of human SKOV3 cells at 10 uM relative to control; conditions: read-out: GI; summary of the method: as §1
[44] = test system: CCRF-CEM; experiment: Growth inhibition of human CCRF-CEM cells at 10 uM relative to control; conditions: read-out: GI; summary of the method: as §1

SMILES	inhibition of growth at 10 µM [1] [%]	inhibition of growth at 10 µM [3] [%]	inhibition of growth at 10 µM [5] [%]	inhibition of growth at 10 µM [7] [%]	inhibition of growth at 10 µM [8] [%]	inhibition of growth at 10 µM [11] [%]	inhibition of growth at 10 µM [12] [%]	inhibition of growth at 10 µM [14] [%]	inhibition of growth at 10 µM [16] [%]	inhibition of growth at 10 µM [17] [%]	inhibition of growth at 10 µM [18] [%]	inhibition of growth at 10 µM [20] [%]	inhibition of growth at 10 µM [21] [%]	inhibition of growth at 10 µM [22] [%]	inhibition of growth at 10 µM [23] [%]	inhibition of growth at 10 µM [26] [%]	inhibition of growth at 10 µM [27] [%]	inhibition of growth at 10 µM [29] [%]	inhibition of growth at 10 µM [31] [%]	inhibition of growth at 10 µM [32] [%]	further results
Cc1ccccc1-n1c(C)nc2cc(NC(=O)c3ccccc3)ccc2c1=O	16.3	26.6	12	5	14	4	12	18	9	21.2	6	2.5	2	28	29	11.1	10	23	8	3.7	inhibition of growth at 10 µM [2]: 17.3%; inhibition of growth at 10 µM [4]: 9%; inhibition of growth at 10 µM [6]: 5%; inhibition of growth at 10 µM [9]: 24%; Activity [10]: 0%; inhibition of growth at 10 µM [13]: 11%; Activity [15]: 33%; inhibition of growth at 10 µM [19]: 3.5%; inhibition of growth at 10 µM [24]: 17%; inhibition of growth at 10 µM [25]: 3.2%; Activity [28]: 33%; inhibition of growth at 10 µM [30]: 7%; inhibition of growth at 10 µM [33]: 2%; inhibition of growth at 10 µM [34]: 8.2%; inhibition of growth at 10 µM [35]: 24%; inhibition of growth at 10 µM [36]: 15%; inhibition of growth at 10 µM [37]: 6%; inhibition of growth at 10 µM [38]: 23%
Cc1ccccc1-n1c(C)nc2cc(N)ccc2c1=S	9.8	8.3	4	5.5	2	5	10	8	6	15.5	17	22	4	11	16.6	15.2	2	20	9.5	2.5	inhibition of growth at 10 µM [39]: 10.6%; inhibition of growth at 10 µM [40]: 16.6%; inhibition of growth at 10 µM [41]: 11.1%; inhibition of growth at 10 µM [42]: 4%; inhibition of growth at 10 µM [43]: 5%; inhibition of growth at 10 µM [44]: 9.5%; inhibition of growth at 10 µM [35]: 10%; inhibition of growth at 10 µM [38]: 9%
